In publication PMC6127844 (Journal of Enzyme Inhibition and Medicinal Chemistry, 2018):
Where two headings read alike, the source gives them in different places.

Columns and labels:
SH-SY5Y cells = assay: Concentration screening for nontoxic concentration; format: cell-based, human; settings: 24 h, MTT
Summary of the method: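 SH-SY5Y human neuroblastoma cells grown in DMEM with 10% heat-inactivated FCS, penicillin and streptomycin at 37 °C in 5% CO2. Plated at 0.12 × 10^6 cells/ml. Test compound from 25 mM DMSO stock, screened at 5 to 30 μM. MTT (0.5 mg/ml) for 3 h at 37 °C; formazan dissolved in 0.04 M HCl/isopropanol and read at 570 nm. Expressed as % of untreated cells.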

Aβ1–42 [1] = target: T1, Aβ1–42 (Homo sapiens, UniProt P05067); assay: TEM imaging of Aβ1–42 aggregation
Summary of the method: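 Aβ1–42 film dissolved by sonication in CH3CN/NaCl/NH4OH and diluted in 50 mM HEPES, pH 6.6. Mixed with test compound, with or without CuCl2, and incubated 24 h at 37 °C with gentle shaking. Sample applied to formvar/carbon Cu grids for 2 min at RT, washed with water and stained with 1% uranyl acetate for 1 min. Imaged at 200 kV, 10000–20000×.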

[2] = Antioxidant activity, DPPH radical scavenging; settings: read-out: DPPH radical scavenging EC50
Summary of the method: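 DPPH at 0.002% in methanol mixed with the test compound in methanol at five concentrations. Incubated 30 min at RT, protected from light. Absorbance read at 517 nm against a methanol blank. %AA = 100×(A_DPPH − A_sol)/A_DPPH. Run in duplicate. EC50 taken from a plot of antioxidant activity against compound concentration.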

[3] = physiological pH, CL/CM=10, CM=1 μM; cited from earlier work
Aβ1–42 [4] = target: T1, Aβ1–42; settings: cited from earlier work
Aβ1–42 [5] = target: T1, Aβ1–42; assay: Inhibition of Cu; format: biochemical; settings: read-out: Inhibition of Aβ aggregation in the presence of copper(II)
Summary of the method: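 Aβ1–42 pretreated with HFIP, held as stock in CH3CN/Na2CO3/NaOH, then diluted to 40 μM in 0.215 M phosphate, pH 8.0. Incubated 24 h at 37 °C with or without test compound (80 μM), with CuCl2 (40 μM) for the Cu(II) condition. ThT (5 μM, glycine–NaOH pH 8.5) fluorescence read at 446/485 nm, corrected for peptide-free blanks. % inhibition taken versus no compound; mean ± SEM of duplicates from two experiments.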

[6] = read-out: DPPH radical scavenging EC50, cited from earlier work

T1 sequence (P05067 672-713): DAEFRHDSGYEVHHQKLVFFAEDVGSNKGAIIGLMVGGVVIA

O=C(NCC1CCN(Cc2ccccc2)CC1)c1ccc2[nH]c(-c3ccccc3O)nc2c1 [Compound 1, N-((1-benzylpiperidin-4-yl)methyl)-2-(2-hydroxyphenyl)-1H-benzo[d]imidazole-5-carboxamide]
Highest nontoxic concentration (SH-SY5Y cells): 2.5 µM | Aβ aggregates seen by TEM (Aβ1–42 [1]; absence of copper): quite sparse | Aβ aggregates seen by TEM (Aβ1–42 [1]; presence of copper): reduction of Aβ aggregates

O=C(NCCN1CCN(Cc2ccccc2)CC1)c1ccc2[nH]c(-c3ccccc3O)nc2c1 [Compound 2, N-(2-(4-benzylpiperazin-1-yl)ethyl)-2-(2-hydroxyphenyl)-1H-benzo[d]imidazole-5-carboxamide]
EC50 [2]: 594 ± 4 µM | Highest nontoxic concentration (SH-SY5Y cells): 5 µM | pCu [3]: 11.4 | Aβ aggregates seen by TEM (Aβ1–42 [4]; absence of copper): a reduction of Aβ aggregates was also observed | Aβ aggregates seen by TEM (Aβ1–42 [4]; presence of copper): reduction of Aβ aggregates

O=C(NCCN1CCN(Cc2ccccc2)CC1)c1cc2cccc(O)c2o1 [Compound 3, N-(2-(4-benzylpiperazin-1-yl)ethyl)-7-hydroxybenzofuran-2-carboxamide]
inhibition (Aβ1–42 [5]): 35.5%

O=C(NCC1CCN(Cc2ccccc2)CC1)c1cc2ccccc2o1 [Compound 4, N-((1-benzylpiperidin-4-yl)methyl)benzofuran-2-carboxamide]
Highest nontoxic concentration (SH-SY5Y cells): 30 µM

O=C(NCCN1CCN(Cc2ccccc2)CC1)c1cc2ccccc2o1 [Compound 5, N-(2-(4-benzylpiperazin-1-yl)ethyl)benzofuran-2-carboxamide]
Highest nontoxic concentration (SH-SY5Y cells): 30 µM

COc1cccc2cc(C(=O)NCC3CCN(Cc4ccccc4)CC3)oc12 [Compound 6, N-((1-benzylpiperidin-4-yl)methyl)-7-methoxy-benzofuran-2-carboxamide]
Highest nontoxic concentration (SH-SY5Y cells): 20 µM

COc1cccc2cc(C(=O)NCCN3CCN(Cc4ccccc4)CC3)oc12 [Compound 7, N-(2-(4-benzylpiperazin-1-yl)ethyl)-7-methoxybenzofuran-2-carboxamide]
Highest nontoxic concentration (SH-SY5Y cells): 30 µM

Nc1c2c(nc3ccccc13)CCCC2 [Tacrine, tacrine]
EC50 [6]: > 1000 µM

Cc1c(C)c2c(c(C)c1O)CCC(C)(C(=O)O)O2 (stereo not drawn) [Trolox]
EC50 ([6]; same experimental method): 15 µM
